Measured values as given in ChEMBL document CHEMBL3352067, “1,8-Naphthyridines IX. Potent anti-inflammatory and/or analgesic activity of a new group of substituted 5-amino[1,2,4]triazolo[4,3-a][1,8]naphthyridine-6-carboxamides, of some their Mannich base derivatives and of one novel substituted …” (Eur J Med Chem, 2014).
Calls of active or inactive are those of the source. No cut-off for these calls is given here.

Experiments:
Rattus norvegicus [1] = assay: Antiinflammatory activity in Wistar rat assessed as inhibition of carrageenan-induced paw oedema at 50 mg/kg, po administered 1 hr prior to carrageenan challenge; assay type: functional
Method in brief: (§1)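 Wistar rats (250–300 g, either sex), fasted overnight, dosed by oral gavage with compound suspended in 0.5% methylcellulose; controls got vehicle. Groups of 8–10. 1 h later 0.1 mL 1% carrageenan injected subcutaneously into hind paw plantar surface; paw volume measured by plethysmometer immediately and 3 h later. Inhibition calculated from swelling difference versus controls (control = 100).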

Rattus norvegicus [2] = assay: Antiinflammatory activity in Wistar rat assessed as inhibition of carrageenan-induced paw oedema at 100 mg/kg, po administered 1 hr prior to carrageenan challenge; assay type: functional; method in brief: as §1
Mus musculus [3] = assay: Antinociceptive activity in Swiss mouse assessed as inhibition of acetic acid-induced writhing at 50 mg/kg, po administered 1 hr prior to acetic acid challenge measured for 30 mins; assay type: functional
Method in brief: (§2)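 Swiss mice (25–35 g, either sex), fasted overnight, given compound orally in 0.5% methylcellulose; controls received vehicle; groups of 8–10. Writhes, scored as complete extension of either hind limb, counted over 30 min after injection of the noxious agent. Percent inhibition derived from the difference in writhing between treated and control groups.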

Rattus norvegicus [4] = assay: Antiinflammatory activity in Wistar rat assessed as inhibition of carrageenan-induced paw oedema at 25 mg/kg, po administered 1 hr prior to carrageenan challenge; assay type: functional; method in brief: as §1
Mus musculus [5] = assay: Antinociceptive activity in Swiss mouse assessed as inhibition of acetic acid-induced writhing at 100 mg/kg, po administered 1 hr prior to acetic acid challenge measured for 30 mins; assay type: functional; method in brief: as §2
Mus musculus [6] = assay: Antinociceptive activity in Swiss mouse assessed as inhibition of acetic acid-induced writhing at 25 mg/kg, po administered 1 hr prior to acetic acid challenge measured for 30 mins; assay type: functional; method in brief: as §2
Rattus norvegicus [7] = assay: Antiinflammatory activity in Wistar rat assessed as inhibition of carrageenan-induced paw oedema at 12.5 mg/kg, po administered 1 hr prior to carrageenan challenge; assay type: functional; method in brief: as §1
J774 = assay: Antiinflammatory activity in mouse J774 cells assessed as inhibition of LPS-induced NO production at 100 uM after 6 hrs by Griess assay; assay type: functional, cell-based
Method in brief: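 J774 murine macrophages grown in DMEM with 10% FBS and 2 mM glutamine at 37 °C, 5% CO2. Cells plated at 2.5 × 10⁵/mL, left to adhere overnight, and the medium refreshed. Compound added together with LPS. Supernatants taken after 6 h; nitrite measured with Griess reagent (10 min) as absorbance at 540 nm, with fresh medium as blank.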

Mus musculus [8] = assay: Sedative activity in Swiss mouse assessed as inhibition of spontaneous locomotor activity at 100 mg/kg, po measured for 30 mins by open-field test; assay type: organism-based; design: dose 100 mg/kg, route oral; conditions: in vivo, 0.5 h
Method in brief: (§3)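 Swiss mice (25-35 g, either sex), fasted overnight, given compound orally by gavage suspended in 0.5% methylcellulose; vehicle controls; groups of 8-10. Spontaneous locomotor activity recorded by videocamera with video-tracking as distance (m) travelled in 30 min; Student's t-test vs controls.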

Rattus norvegicus [9] = assay: Antiinflammatory activity in Wistar rat assessed as inhibition of carrageenan-induced paw oedema at 1.6 mg/kg, po administered 1 hr prior to carrageenan challenge; assay type: functional; method in brief: as §1
[10] = Antiplatelet activity in guinea pig platelet rich plasma assessed as inhibition of arachidonic acid-induced aggregation by aggregometry; assay type: functional, cell-free; conditions: Cavia porcellus
Method in brief: (§4)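 Guinea pig blood drawn by cardiac puncture into 3.8% citrate (1:9). PRP obtained by spinning at 180 g for 15 min, PPP at 2000 g for 10 min. PRP preincubated 5 min at 37 °C with compound or DMSO (≤0.5% final), then aggregation triggered by U46619, ADP or arachidonic acid. Born turbidimetry at 37 °C with stirring; percent inhibition versus control; tested within 3 h.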

Rattus norvegicus [11] = assay: Antiinflammatory activity in Wistar rat assessed as inhibition of carrageenan-induced paw oedema at 0.8 mg/kg, po administered 1 hr prior to carrageenan challenge; assay type: functional; method in brief: as §1
[12] = Antiplatelet activity in guinea pig platelet rich plasma assessed as inhibition of U46619-induced aggregation by aggregometry; assay type: functional, cell-free; conditions: Cavia porcellus; method in brief: as §4
Rattus norvegicus [13] = assay: Antiinflammatory activity in Wistar rat assessed as inhibition of carrageenan-induced paw oedema at 6.25 mg/kg, po administered 1 hr prior to carrageenan challenge; assay type: functional; method in brief: as §1
[14] = Antiplatelet activity in guinea pig platelet rich plasma assessed as inhibition of ADP-induced aggregation by aggregometry; assay type: functional, cell-free; conditions: Cavia porcellus; method in brief: as §4
Rattus norvegicus [15] = assay: Antiinflammatory activity in Wistar rat assessed as inhibition of carrageenan-induced paw oedema at 3.12 mg/kg, po administered 1 hr prior to carrageenan challenge; assay type: functional; method in brief: as §1
Rattus norvegicus [16] = assay: Acute gastrolesivity in Wistar rat assessed as stomach lesions at 100 mg/kg, po measured after 5 hrs; assay type: toxicity, organism-based; design: dose 100 mg/kg, route oral; conditions: in vivo
Method in brief: (§5)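 Wistar rats (250-300 g, either sex), fasted overnight, dosed by oral gavage in 0.5% methylcellulose (1 mL 100 g^-1); groups of 8-10. Stomachs excised 5 h post-dose, fixed with 2% formalin, opened along greater curvature, examined by stereomicroscope by blinded observer. Read-out: number of rats with gastric damage over number treated.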

Mus musculus [17] = assay: Sedative activity in Swiss mouse assessed as inhibition of spontaneous locomotor activity at 50 mg/kg, po measured for 30 mins by open-field test; assay type: organism-based; design: dose 50 mg/kg, route oral; conditions: in vivo, 0.5 h; method in brief: as §3
Rattus norvegicus [18] = assay: Acute gastrolesivity in Wistar rat assessed as stomach lesions at 10 mg/kg, po measured after 5 hrs; assay type: toxicity, organism-based; design: dose 10 mg/kg, route oral; conditions: in vivo; method in brief: as §5
Mus musculus [19] = assay: Sedative activity in Swiss mouse assessed as inhibition of spontaneous locomotor activity at 25 mg/kg, po measured for 30 mins by open-field test; assay type: organism-based; design: dose 25 mg/kg, route oral; conditions: in vivo, 0.5 h; method in brief: as §3
Mus musculus [20] = assay: Antinociceptive activity in Swiss mouse assessed as inhibition of acetic acid-induced writhing at 12.5 mg/kg, po administered 1 hr prior to acetic acid challenge measured for 30 mins; assay type: functional; method in brief: as §2
Mus musculus [21] = assay: Antinociceptive activity in Swiss mouse assessed as inhibition of acetic acid-induced writhing at 6.25 mg/kg, po administered 1 hr prior to acetic acid challenge measured for 30 mins; assay type: functional; method in brief: as §2
Mus musculus [22] = assay: Sedative activity in Swiss mouse assessed as inhibition of spontaneous locomotor activity at 12.5 mg/kg, po measured for 30 mins by open-field test; assay type: organism-based; design: dose 12.5 mg/kg, route oral; conditions: in vivo, 0.5 h; method in brief: as §3

| Structure (SMILES) | inhibition in vivo at 50 mg/kg (Rattus norvegicus [1]) [%] | inhibition in vivo at 100 mg/kg (Rattus norvegicus [2]) [%] | inhibition in vivo at 50 mg/kg (Mus musculus [3]) [%] | inhibition in vivo at 25 mg/kg (Rattus norvegicus [4]) [%] | inhibition in vivo at 100 mg/kg (Mus musculus [5]) [%] | inhibition in vivo at 25 mg/kg (Mus musculus [6]) [%] | Activity (Mus musculus [8]) | further results |
| --- | --- | --- | --- | --- | --- | --- | --- | --- |
| CCNC(=O)c1c(NC(CC)CC)c2cccnc2n2c(C(C)C)nnc12 | 35 | 60 | 41 | 30 | 34 | 0 |  | inhibition in vivo at 12.5 mg/kg (Rattus norvegicus [7]): 12% |
| CCN(CC)C(=O)c1c(NC(C)C)c2cccnc2n2c(CN3CCOCC3)nnc12 |  | 0 |  |  | 0 |  |  |  |
| CCNC(=O)c1c(NC(C)C)c2cccnc2n2c(C(C)C)nnc12 | 72 | 80 | 64 | 57 | 66 | 15 | Toxic | inhibition (J774): inactive; inhibition in vivo at 1.6 mg/kg (Rattus norvegicus [9]): 31%; IC50 [10]: 24 µM; inhibition in vivo at 0.8 mg/kg (Rattus norvegicus [11]): 0%; IC50 [12]: 89 µM; inhibition in vivo at 6.25 mg/kg (Rattus norvegicus [13]): 40%; IC50 [14]: 281 µM; inhibition in vivo at 3.12 mg/kg (Rattus norvegicus [15]): 31%; Activity (Rattus norvegicus [16]): Non-toxic; inhibition in vivo at 12.5 mg/kg (Rattus norvegicus [7]): 54% |
| CCN(CC)C(=O)c1c(NCC(C)C)c2cccnc2n2c(=O)cc(C)nc12 |  | 15 | 54 |  | 71 | 0 |  |  |
| CCc1nnc2c(C(=O)N(CC)CC)c(N3CCN(C)CC3)c3cccnc3n12 | 29 | 39 | 81 | 22 | 95 | 10 | Toxic | Activity (Mus musculus [17]): Toxic |
| COc1ccc2c(c1)c(CC(=O)O)c(C)n2C(=O)c1ccc(Cl)cc1 [INDOMETHACIN] |  |  |  |  |  |  |  | Activity (Rattus norvegicus [18]): Toxic |
| CCN(CC)C(=O)c1c(NC(C)C)c2cccnc2n2c(CN3CCN(C)CC3)nnc12 |  | 13 |  |  | 0 |  |  |  |
| CC(C)NC(=O)c1c(NC(C)C)c2cccnc2n2c(C(C)C)nnc12 | 33 | 34 |  | 9 | 0 |  |  |  |
| CCN(CC)C(=O)c1c(N2CCN(CCO)CC2)c2cccnc2n2c(C(C)C)nnc12 |  | 0 | 96 |  | 85 | 48 | Toxic | Activity (Mus musculus [17]): Toxic; Activity (Mus musculus [19]): Toxic; inhibition in vivo at 12.5 mg/kg (Mus musculus [20]): 13% |
| CCN(CC)C(=O)c1c(N2CCN(C)CC2)c2cccnc2n2c(CN3CCOCC3)nnc12 |  | 8 |  |  | 37 |  |  |  |
| CCCNC(=O)c1c(NC(C)C)c2cccnc2n2c(C(C)C)nnc12 | 63 | 72 | 0 | 70 | 0 |  |  | inhibition in vivo at 6.25 mg/kg (Rattus norvegicus [13]): 19%; inhibition in vivo at 12.5 mg/kg (Rattus norvegicus [7]): 44% |
| CC(=O)Oc1ccccc1C(=O)O [ASPIRIN] |  |  |  |  |  |  |  | IC50 [10]: 45 µM; IC50 [12]: > 500 µM; IC50 [14]: > 500 µM |
| CCN1CCN(c2c(C(=O)N(CC)CC)c3nnc(C(C)C)n3c3ncccc23)CC1 | 35 | 31 | 74 | 36 | 100 | 72 | Toxic | inhibition in vivo at 6.25 mg/kg (Mus musculus [21]): 0%; Activity (Mus musculus [22]): Toxic; Activity (Mus musculus [17]): Toxic; Activity (Mus musculus [19]): Toxic; inhibition in vivo at 6.25 mg/kg (Rattus norvegicus [13]): 8%; inhibition in vivo at 12.5 mg/kg (Mus musculus [20]): 50%; inhibition in vivo at 12.5 mg/kg (Rattus norvegicus [7]): 31% |
| CCN(CC)C(=O)c1c(N2CCN(C)CC2)c2cccnc2n2c(CN3CCN(C)CC3)nnc12 |  | 0 |  |  | 0 |  |  |  |
| CNC(=O)c1c(NC(C)C)c2cccnc2n2c(C(C)C)nnc12 | 3 | 50 | 11 |  | 67 |  | Toxic |  |
